In ChEMBL document CHEMBL3228013 (J Med Chem, 1979):
The source made the active and inactive calls. The calls are words filed in the database; no cut-off is given here.

Tests used:
[1] = Half life of the compound in 1:1 H2O:ethylalcohol containing 3.33 x 10^-3 M NaOH at 8.3 x 10^-5 M by UV-spectroscopy; assay type: physicochemical; conditions: 1:1 water:ethanol with NaOH
[2] = Drug metabolism assessed as wheat germ orthophosphoric monoester phosphohydrolase-mediated hydrolysis at 1.5 mM by UV spectroscopy; assay type: ADME; conditions: triticum aestivum, 1500 µM
In short: (§1)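 Wheat germ orthophosphoric monoester phosphohydrolase (2.1 units/mg toward 2-carboxyphenyl phosphate) was used. Compound at 1.5 mM was incubated in 0.15 M NaOAc pH 5.0 with glycerin at about 25–26 °C for 2 h, against a reference cell without enzyme, with UV monitoring at 290 nm. 2-Carboxyphenyl phosphate was then added to check remaining enzyme activity.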

[3] = Half life of the compound in 1:1 H2O:ethylalcohol containing 5 x 10^-3 M NaOH at 8.3 x 10^-5 M by UV-spectroscopy; assay type: physicochemical; conditions: 1:1 water:ethanol with NaOH
[4] = Half life of the compound in 1:1 H2O:ethylalcohol containing 6.66 x 10^-3 M NaOH at 8.3 x 10^-5 M by UV-spectroscopy; assay type: physicochemical; conditions: 1:1 water:ethanol with NaOH
[5] = tested on: KB; assay: Cytotoxicity against human KB cells; assay type: functional, cell-based
[6] = Half life of the compound in 1:1 H2O:ethylalcohol containing 8.33 x 10^-3 M NaOH at 8.3 x 10^-5 M by UV-spectroscopy; assay type: physicochemical; conditions: 1:1 water:ethanol with NaOH
[7] = Inhibition of wheat germ orthophosphoric monoester phosphohydrolase using 2-carboxyphenyl phosphate as substrate at 1.5 mM after 2 hrs by UV spectroscopy; conditions: triticum aestivum, 1500 µM; in short: as §1
[8] = Toxicity in ip dosed mouse allografted with mouse L1210 cells; assay type: organism-based; conditions: in vivo
In short: (§2)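 Female or male mice bearing L1210 lymphoid leukemia were tested under the NCI standard protocol. Dosing was ip, day 1 only, in aqueous Tween-80, at halved doses starting at 500 mg/kg and generally ending at 62.5 mg/kg. Mean survival time was assessed on day 30, and T/C ≥125% was taken as active.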

[9] = tested on: L1210; assay: Antitumor activity against mouse L1210 cells allografted in mouse at 500 mg/kg, ip began on day 1 halved compound dose ended at […], ip measured on day 30; assay type: functional, organism-based; in short: as §2
[10] = Half life of the compound in 1:1 H2O:ethylalcohol containing 2.08 x 10^-3 M NaOH at 8.3 x 10^-5 M by UV-spectroscopy; assay type: physicochemical; conditions: 1:1 water:ethanol with NaOH
[11] = tested on: Mus musculus; assay: Toxicity in mouse allografted with mouse L1210 cells at 500 mg/kg, ip; assay type: organism-based; design: dose 500 mg/kg, route intraperitoneal; conditions: in vivo; in short: as §2
[12] = Half life of the compound in 1:4 D2O:[…] containing at 1 x 10^-3 M NaOD at 5 x 10^-2 M by UV-spectroscopy; assay type: physicochemical; conditions: 1:4 D2O:Me2SO-d2 with NaOD

NP(=O)(Oc1c(F)c(F)c(F)c(F)c1F)N(CCCl)CCCl (configuration not stated)
half-life at 83 µM [1]: 1.33 min
Stability [2]: Stable
half-life at 83 µM [3]: 0.867 min
half-life at 83 µM [4]: 0.717 min
Activity [5]: inactive
half-life at 83 µM [6]: 0.6 min
inhibition (INH) [7]: Not Active
MTD [8]: 31.2 mg/kg
Activity [9]: inactive
half-life at 83 µM [10]: 2 min

CCOc1ccc(NP(=O)(Oc2c(F)c(F)c(F)c(F)c2F)N(CCCl)CCCl)cc1 (configuration not stated)
Activity [11]: Non-toxic
Activity [5]: inactive
half-life at 50000 µM [12]: 8.17 min
Activity [9]: inactive

Cc1ccc(NP(=O)(Oc2c(F)c(F)c(F)c(F)c2F)N(CCCl)CCCl)cc1 (configuration not stated)
Activity [11]: Non-toxic
Activity [5]: inactive
half-life at 50000 µM [12]: 6.53 min
Activity [9]: inactive

O=P(Nc1ccccc1)(Oc1c(F)c(F)c(F)c(F)c1F)N(CCCl)CCCl (configuration not stated)
Activity [11]: Non-toxic
Activity [5]: inactive
half-life at 50000 µM [12]: 5.3 min
Activity [9]: inactive
